How the values were obtained:
Yersinia pestis [1] = assay: Inhibition of Yersinia pestis protein tyrosine phosphatase at 100 uM
How it was run: (§1)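 Single-concentration percent inhibition screen with p-NPP substrate, 2.9 mM for Yersinia PTP and 2.0 mM for PTP1B. Buffer was 50 mM 3,3-dimethylglutarate pH 7.0 with 1 mM EDTA, 50 mM NaCl and 10% DMSO, at room temperature. Initial hydrolysis rates were read at 405 nm from 10 to 130 s.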

[2] = Inhibition of Yersinia pestis protein tyrosine phosphatase 1B
How it was run: (§2)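 p-NPP hydrolysis at room temperature in 50 mM 3,3-dimethylglutarate pH 7.0, 1 mM EDTA, 50 mM NaCl, 10% DMSO. Substrate was held at Km: Yersinia PTP 2.9, PTP1B 2.0, TCPTP 2.1, CD45 7.0 mM. Initial rates came from absorbance at 405 nm, 10–130 s after mixing. IC50 was obtained by Dixon analysis.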

[3] = Inhibition of Yersinia pestis protein tyrosine phosphatase CD45; how it was run: as §2
Yersinia pestis [4] = assay: Inhibition of Yersinia pestis protein tyrosine phosphatase at 10 uM; how it was run: as §1
[5] = Inhibition of Yersinia pestis protein tyrosine phosphatase; how it was run: as §2
[6] = Inhibition of Yersinia pestis Protein tyrosine phosphatase TC; how it was run: as §2

Compound | inhibition (Yersinia pestis [1]) [%] | IC50 [2] [µM] | IC50 [3] [µM] | inhibition (Yersinia pestis [4]) [%] | IC50 [5] [µM] | IC50 [6] [µM]
C#Cc1ccc(C#C)cc1 | > 60 |  |  |  |  | 
COc1ccc2cc(-c3cn(C[C@H](Cc4c[nH]c5ccccc45)NC(=O)c4cn(-c5ccc(C(=O)C(=O)O)cc5)nn4)nn3)ccc2c1 |  | 5.7 | 16.8 | > 60 | 2.1 | 2.6
O=C(O)C(=O)c1ccc(-n2cc(-c3ccc(-c4ccccc4)cc3)nn2)cc1 |  | 84 |  |  | 45 | 
O=C(O)C(=O)c1ccc(-n2cc(-c3cccc(-c4cn(-c5ccc(C(=O)C(=O)O)cc5)nn4)c3)nn2)cc1 |  | 77 |  |  | 25 | 
C#Cc1ccc(-c2ccccc2)cc1 | > 60 |  |  |  |  | 
O=C(O)C(=O)c1ccc(-n2cc(C(=O)N[C@H](CO)Cc3c[nH]c4ccccc34)nn2)cc1 |  | 500 |  |  | 58 | 
C#Cc1cccc(C#C)c1 | > 60 |  |  |  |  | 
O=C(O)C(=O)c1ccc(-n2cc(C(=O)N[C@@H](Cc3c[nH]c4ccccc34)Cn3cc(-c4cccc(-c5cn(C[C@H](Cc6c[nH]c7ccccc67)NC(=O)c6cn(-c7ccc(C(=O)C(=O)O)cc7)nn6)nn5)c4)nn3)nn2)cc1 |  | 4.1 | 8.5 | > 60 | 1.3 | 1.8
O=C(O)C(=O)c1ccc(-n2cc(C(=O)N[C@@H](Cc3c[nH]c4ccccc34)Cn3cc(-c4ccc(-c5cn(C[C@H](Cc6c[nH]c7ccccc67)NC(=O)c6cn(-c7ccc(C(=O)C(=O)O)cc7)nn6)nn5)cc4)nn3)nn2)cc1 |  | 2.1 | 8.4 | > 60 | 0.55 | 0.71
C#CC(=O)N[C@H](CO)Cc1c[nH]c2ccccc12 | > 60 |  |  |  |  | 
Cc1ccc(S(=O)(=O)c2cn(C[C@H](Cc3c[nH]c4ccccc34)NC(=O)c3cn(-c4ccc(C(=O)C(=O)O)cc4)nn3)nn2)cc1 |  | 7.4 | 15.8 | > 60 | 2.1 | 2.6

— ChEMBL document CHEMBL1144498, “A two stage click-based library of protein tyrosine phosphatase inhibitors” (Bioorg Med Chem, 2007)
